Sampled rows, rich in hits. Any-hit rate of the full collection: about 1.7%.
PLC-gamma1 inh: PLC-gamma1 (human) inhibition, primary screen | purified PLC-gamma1, fluorogenic substrate, fluorescence | inhibition, % at 12.2 µM | 370,000 tested, 0.84% active | P19174 | AID 720700; in the data active means inhibition above about 9.5%
Rpn11 block: Rpn11 (human) deubiquitinase inhibition | O00487 | AID 588493 | inhibition, % at 20 µM | 360,000 tested, 0.59% active | human 26S proteasome, Ub4-pepOG fluorescence polarization; 20S core pre-blocked with epoxomicin;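 active means inhibition at 20 µM, scaled to each plate's controls, above about 33%, limit read from the data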
UCH37 inh: blocks the human deubiquitinase UCH37 | Q9Y5K5 | purified proteasome/UCH37, Ub-AMC cleavage fluorescence | inhibition, % (no concentration beside the values) | 330,000 tested, 0.33% active;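 active means mean inhibition over replicate wells above about 20%, limit read from the data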;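 further: 0% = compound-free wells with enzyme and 100% = wells lacking proteasome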
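Signal – fluorescence, ex 355 nm, em 460 nm · System – Proteasome-bound UCH37 · Input – 0.15 nM proteasome as dispensed · Timing – 30 min preincubation with enzyme, 25 min cleavage at room temperature · Read-out basis – percent inhibition of cleavage signal versus uninhibited and no-proteasome wells · Medium – Tris-HCl pH 7.4 with ATP-MgCl2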
PLC-beta3 inh: PLC-beta3 (human) inhibition, primary screen | Purified PLC-beta3, fluorogenic substrate, fluorescence | Q01970 | inhibition, % at 12.2 µM | 370,000 tested, 0.18% active;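 further: 0% = median of compound wells on plate and 100% = full blocker control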
PLCgamma1 ctr: PLC-gamma1 inhibition, counter-screen for PLC-beta3 hits; shares compounds with PLC-gamma1 inh; purified PLC-gamma1, fluorogenic substrate, fluorescence; inhibition, % at 12.3 µM; 3,300 tested, 3.1% active; in the data active means inhibition above about 9.5%
PLCb3 confirm: human PLC-beta3 inhibition, confirmation | shares compounds with PLC-gamma1 inh | 3,300 tested, 1% active | purified PLC-beta3, fluorogenic substrate fluorescence | inhibition, % at 12.3 µM | AID 743261
Numbers without * were called inactive. Unless noted, no stated cut-off is given here; in the data, active means inhibition above about 11%; inactive means the rest.

For Cc1onc(-c2ccccc2)c1C(=O)NC(=S)NNC(=O)c1cccnc1 the results were PLC-gamma1 inh 10.5*, Rpn11 block 1.9, UCH37 inh 8.7, PLC-beta3 inh 4.7, PLCgamma1 ctr -2.2 and PLCb3 confirm -0.9.
CCOC(=O)C(C(=O)NCCCN1CCOCC1)C1CCCCC1 (stereo not drawn) was read as PLC-gamma1 inh 1.2, Rpn11 block -1.5, UCH37 inh 3.7 and PLC-beta3 inh 1.9.
`COc1ccc(S(=O)(=O)N(C)C)cc1NC(=O)[C@H](Cc1ccccc1)N1C(=O)c2ccccc2C1=O` gave PLC-gamma1 inh 9.8*, Rpn11 block 0.7, UCH37 inh 5.6, PLC-beta3 inh 5.3, PLCgamma1 ctr 0.9 and PLCb3 confirm 3.6.
Screening CCC(=O)N(Cc1cc(=O)[nH]c2ccccc12)c1ccccc1OC returned PLC-gamma1 inh 11.7*, Rpn11 block -11.4, UCH37 inh 5.4, PLC-beta3 inh 1.3, PLCgamma1 ctr -3.8 and PLCb3 confirm -1.2.
`CC(CCc1ccccc1)NC(=O)c1cccs1` (stereo not drawn) gave PLC-gamma1 inh 4.3, Rpn11 block -5.6, UCH37 inh 5.2, PLC-beta3 inh 11.9*, PLCgamma1 ctr -2.1 and PLCb3 confirm 1.1.
Nn1cnnc1NN=Cc1cc([N+](=O)[O-])c(Cl)cc1Cl was read as UCH37 inh 2.0.
For Cc1cccc(-n2c(C)cc(C=NNC(N)=S)c2C)c1 the results were UCH37 inh -15.6.
For Cc1cc(C(=O)NNC(=S)NCc2ccccc2)cs1 the results were PLC-gamma1 inh -0.6, Rpn11 block -4.4, UCH37 inh -1.6, PLC-beta3 inh 13.3*, PLCgamma1 ctr -8.8 and PLCb3 confirm 5.5.
COc1ccccc1NC(=O)c1cc2c(cc1Cl)N1CCCCCC1=NS2(=O)=O was read as PLC-gamma1 inh 12.2*, Rpn11 block 4.0, UCH37 inh -1.2, PLC-beta3 inh 10.1, PLCgamma1 ctr -4.1 and PLCb3 confirm -0.9.
`COc1ccc(CNc2nc3c(c(=O)n(Cc4ccc(Cl)cc4)c(=O)n3C)n2C)cc1` gave PLC-gamma1 inh 10.2*, Rpn11 block -1.6, UCH37 inh 2.2, PLC-beta3 inh 2.7, PLCgamma1 ctr -0.4 and PLCb3 confirm -6.1.
Screening O=C(NCCNC(=O)c1cc(OCC(F)(F)F)ccc1OCC(F)(F)F)Nc1ccc(OC(F)(F)F)cc1 returned PLC-gamma1 inh 11.9*, Rpn11 block 5.2, UCH37 inh 1.8, PLC-beta3 inh -2.1, PLCgamma1 ctr -6.8 and PLCb3 confirm -2.7.
For N#C/C(=C\c1ccc(OCc2ccc(F)cc2)cc1)C(=O)Nc1cccc(C(=O)O)c1 the results were PLC-gamma1 inh 10.2*, Rpn11 block -1.9, PLC-beta3 inh 8.2, PLCgamma1 ctr -7.8 and PLCb3 confirm -11.7.
For OC1CCN(Cc2ccc3ccccc3c2)CC1 the results were PLC-gamma1 inh -0.3, Rpn11 block 2.3, UCH37 inh 1.0 and PLC-beta3 inh -3.1.
Screening Clc1nc(N2CCOCC2)ncc1Br returned PLC-gamma1 inh 11.9*, Rpn11 block -5.6, UCH37 inh -0.5, PLC-beta3 inh -4.5, PLCgamma1 ctr -7.5 and PLCb3 confirm 1.2.
For CCOc1cc(C=NNC(=O)c2ccc(NC(=O)C(C)(C)C)cc2)ccc1OC(=O)c1ccc(OC)cc1 the results were UCH37 inh 3.2.
`O=C(NN=Cc1cc(Br)cc(Br)c1O)c1cccc(N2CCCC2=O)c1` gave UCH37 inh -0.6.
For COc1cc2c3cc1Oc1cc(ccc1O)C[C@@H]1c4c(cc(OC)c(O)c4Oc4ccc(cc4)C[C@@H]3N(C)CC2)CC[N+]1(C)C the results were PLC-gamma1 inh 12.6*, PLC-beta3 inh 10.3, PLCgamma1 ctr -2.7 and PLCb3 confirm -0.5.
`CC(C)(C)c1ccc(C=NOCC(=O)NCc2ccc(F)cc2)cc1` gave UCH37 inh 2.7.
Nc1nnn(CC(=O)NN=C/C=C/c2ccccc2)n1 was read as UCH37 inh 3.8.
CC1CCCC(NC(=O)COC(=O)c2ccc([N+](=O)[O-])o2)C1C (stereo not drawn) was read as PLC-gamma1 inh -3.9, Rpn11 block -2.2, UCH37 inh 12.7 and PLC-beta3 inh -7.1.
Screening Cc1n[nH]c(=S)n1N=Cc1ccc(OCc2ccc(Cl)cc2)cc1 returned UCH37 inh 3.2.
COc1cccc(C(=O)NN=C(C)c2ccc(NC(=O)Cc3ccccc3)cc2)c1OC was read as UCH37 inh -233.
Cc1cc(NC(=O)CN2CCN(C/C=C/c3ccccc3)CC2)c([N+](=O)[O-])cc1C was read as PLC-gamma1 inh 9.5*, Rpn11 block -5.4, UCH37 inh 5.3, PLC-beta3 inh -0.5, PLCgamma1 ctr -2.7 and PLCb3 confirm -3.3.
CCn1nc(C)c(C=NNC(=O)c2cccc(OC)c2)c1C was read as UCH37 inh 0.2.
Screening Cc1ccc(C(=NO)c2oc3c(C)c4oc(=O)cc(C)c4cc3c2C)cc1 returned UCH37 inh -61.9.
Screening Cc1ccccc1C(=O)ON=Cc1c(N2CCOCC2)n(C)c2ccccc12 returned UCH37 inh -0.7.
`O=c1c2c(nc3cc(-c4ccccc4)[nH]n13)CCS2` gave PLC-gamma1 inh -30.0, Rpn11 block 4.5, UCH37 inh -14.5 and PLC-beta3 inh -33.3.
Screening CN(C)c1ccc(C=NO)cc1 returned UCH37 inh -1.5.
Screening CC(C)CC(NC(=O)C(NC(=O)OC(C)(C)C)C(C)C)C(=O)N1CCCC1C(N)=O (stereo not drawn) returned PLC-gamma1 inh -2.5, Rpn11 block -6.4, UCH37 inh -1.6 and PLC-beta3 inh 1.3.
For CCOc1ccc(NC(=O)CC2SC(=O)N(c3ccccc3)C2=O)cc1 (stereo not drawn) the results were PLC-gamma1 inh 9.9*, Rpn11 block 5.3, UCH37 inh 9.1, PLC-beta3 inh 4.3, PLCgamma1 ctr -8.9 and PLCb3 confirm -6.8.
For COC(=O)N1CCCCC1c1cc(C(=O)NCc2ccccc2)no1 (stereo not drawn) the results were PLC-gamma1 inh 10.4*, Rpn11 block -7.9, PLC-beta3 inh 1.5, PLCgamma1 ctr -1.2 and PLCb3 confirm -8.2.
Screening O=C(NCCc1ccc(Cl)cc1Cl)c1cncc(Br)c1 returned PLC-gamma1 inh 10.7*, Rpn11 block 0.3, UCH37 inh 4.2, PLC-beta3 inh -0.3, PLCgamma1 ctr -5.7 and PLCb3 confirm -1.8.
Screening O=C(NCCc1ccc(C(F)(F)F)cc1)C1COc2ccccc2O1 (stereo not drawn) returned PLC-gamma1 inh -4.7, Rpn11 block 2.9, UCH37 inh 5.0 and PLC-beta3 inh -6.7.
Cc1cc(NC(=O)c2cc(-c3ccccc3)on2)n(-c2ccccc2)n1 was read as PLC-gamma1 inh 8.8, Rpn11 block -2.6, UCH37 inh -8.3, PLC-beta3 inh 11.5*, PLCgamma1 ctr -8.6 and PLCb3 confirm -7.8.
`CCc1ccc(C2c3[nH]c4ccccc4c3CCN2C(=O)c2cc(C)nn2C)cc1` (stereo not drawn) gave PLC-gamma1 inh 10.1*, Rpn11 block -3.9, UCH37 inh 1.8, PLC-beta3 inh 1.9, PLCgamma1 ctr -5.2 and PLCb3 confirm -5.3.
For CC(Cn1nnc([N+](=O)[O-])n1)=NNC(=O)c1cccc(Cl)c1 the results were UCH37 inh 2.0.
